Assay results published in ChEMBL document CHEMBL3352274, “Oxadiazoles and thiadiazoles: novel α-glucosidase inhibitors” (Bioorg Med Chem, 2014).

Legend:
[1] = Inhibition of alpha-glucosidase (unknown origin) using p-nitrophenyl-alpha-D-glucopyranoside substrate measured up to 30 mins by multiplate spectrophotometry; set-up: species or system Homo sapiens
Procedure, shortened: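 Enzyme 0.2 U/mL in phosphate buffered saline, preincubated with test compounds at various concentrations, 15 min, 37 °C. Assay in 0.1 M phosphate buffer pH 6.8 at 37 °C. Triplicate reactions, acarbose as standard. % inhibition = 100 − (OD test/OD control) × 100. IC50 by enzyme kinetics fitting.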

3T3 = experiment: Cytotoxicity against […] 3T3 cells by MTT assay; conditions: Mus musculus, NIH3T3
[2] = molecular target: Carbonic anhydrase 2 (Bos taurus) (UniProt P00921); experiment: Inhibition of carbonic anhydrase 2 (unknown origin) using 4-NPA substrate after 15 mins by spectrophotometry
Serpentes = experiment: (§1) Inhibition of snake venom phosphodiesterase 1 using bis(p-nitrophenyl) phosphate substrate after 30 mins by spectrophotometry; set-up: concentration or dose not given beside the values
Procedure, shortened: (§2)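 Assayed in 33 mM Tris–HCl buffer (pH 8.8) with 30 mM Mg-acetate as co-factor, 0.000742 U of enzyme and 0.33 mM substrate. After 30 min of incubation, activity was followed at 37 °C as p-nitrophenol release at 410 nm. Initial rates were taken as change in OD/min. All reactions were run in triplicate, with EDTA as positive control.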

[3] = as §1; set-up: species or system Serpentes; procedure, shortened: as §2
[4] = Non-competitive inhibition of alpha-glucosidase (unknown origin) by Lineweaver-Burk plot; set-up: species or system Homo sapiens
Procedure, shortened: (§3)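 Mode of inhibition from Lineweaver–Burk plots (1/rate vs 1/substrate concentration) at varying inhibitor concentrations, tracking Km and Vmax. Ki from secondary re-plots of Lineweaver–Burk slopes vs inhibitor concentration and from Dixon plots (1/rate vs inhibitor concentration). Each point mean of three experiments.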

[5] = Competitive inhibition of alpha-glucosidase (unknown origin) by Lineweaver-Burk plot; set-up: species or system Homo sapiens; procedure, shortened: as §3

Row | SMILES | IC50 [1] | IC50 ([1]; read-out: IC50) [µM] | also measured
1 | O=C(CSc1nnc(-c2cccnc2)o1)c1ccc(Br)cc1 | Not Active |  | 
2 | O=C(CSc1nnc(-c2cccnc2)o1)c1cccc(F)c1 | Not Active |  | 
3 | O=C(CSc1nnc(-c2ccccc2)o1)c1cccc(O)c1 |  | 112 | 
4 | COc1ccccc1C(=O)CSc1nnc(-c2ccc(OCc3ccccc3)cc2)o1 |  | 11.8 | IC50 (3T3): > 30 µM; IC50 [2]: Not Active; inhibition [2]: 33%; inhibition (Serpentes): 8.5%; IC50 [3]: Not Active; Ki [4]: 4.36 µM
5 | C[C@H]1O[C@H](O[C@H]2[C@H](O)[C@@H](O)[C@@H](O[C@H]3[C@H](O)[C@@H](O)C(O)O[C@@H]3CO)O[C@@H]2CO)[C@H](O)[C@@H](O)[C@@H]1N[C@H]1C=C(CO)[C@@H](O)[C@H](O)[C@H]1O (some centres undefined) [ACARBOSE] |  | 937 | Ki [5]: 890 µM
6 | COc1ccc(C(=O)CSc2nnc(SCC(=O)c3ccc(OC)cc3)s2)cc1 | Not Active |  | 
7 | O=C(CSc1nnc(-c2cccnc2)o1)c1cccc(O)c1 | Not Active |  | 
8 | O=C(CSc1nnc(SCC(=O)c2cccc(F)c2)s1)c1cccc(F)c1 |  | 24.6 | 
9 | O=C(CSc1nnc(SCC(=O)c2cccc(O)c2)s1)c1cccc(O)c1 |  | 20.4 | IC50 (3T3): > 30 µM; IC50 [2]: Not Active; inhibition [2]: 42.9%; inhibition (Serpentes): 4.6%; IC50 [3]: Not Active; Ki [4]: 14.3 µM
10 | O=C(CSc1nnc(-c2ccccc2)o1)c1cccc(F)c1 | Not Active |  | 
11 | O=C(CSc1nnc(-c2ccccc2)o1)c1ccc(Br)cc1 | Not Active |  | 
12 | O=C(CSc1nnc(-c2cccnc2)o1)c1cc2ccccc2oc1=O | Not Active |  | 
13 | O=C(CSc1nnc(SCC(=O)c2ccc(-c3ccccc3)cc2)s1)c1ccc(-c2ccccc2)cc1 |  | 51.8 | 
14 | O=C(CSc1nnc(-c2ccc(OCc3ccccc3)cc2)o1)c1cccc(O)c1 |  | 17.9 | IC50 (3T3): > 30 µM; IC50 [2]: Not Active; inhibition [2]: 48.2%; inhibition (Serpentes): 1.8%; IC50 [3]: Not Active; Ki [4]: 11.2 µM
15 | O=C(CSc1nnc(SCC(=O)c2ccccc2)s1)c1ccccc1 |  | 10.8 | IC50 (3T3): > 30 µM; IC50 [2]: Not Active; inhibition [2]: 33.8%; inhibition (Serpentes): 12.3%; IC50 [3]: Not Active; Ki [5]: 6 µM
16 | COc1ccc(C(=O)CSc2nnc(-c3ccc(OCc4ccccc4)cc3)o2)cc1 | Not Active |  | 
17 | O=C(CSc1nnc(-c2ccc(Cl)cc2)o1)c1ccc(-c2ccccc2)cc1 | Not Active |  | 
18 | COc1ccccc1C(=O)CSc1nnc(SCC(=O)c2ccccc2OC)s1 |  | 94.3 | 
19 | O=C(CSc1nnc(-c2ccccc2)o1)c1ccc(Cl)c(Cl)c1 |  | 74.2 | 
20 | O=C(CSc1nnc(-c2ccc(Cl)cc2)o1)c1cccc(O)c1 |  | 24.1 | IC50 (3T3): > 30 µM; IC50 [2]: Not Active; inhibition [2]: 9%; inhibition (Serpentes): 26%; IC50 [3]: Not Active; Ki [4]: 12 µM
21 | O=C(CSc1nnc(SCC(=O)c2ccc(Cl)cc2)s1)c1ccc(Cl)cc1 | Not Active |  | 
22 | O=C(CSc1nnc(SCC(=O)c2ccc([N+](=O)[O-])cc2)s1)c1ccc([N+](=O)[O-])cc1 | Not Active |  | 
23 | O=C(CSc1nnc(SCC(=O)c2ccc(Br)cc2)s1)c1ccc(Br)cc1 |  | 166 | 
24 | O=C(CSc1nnc(-c2cccnc2)o1)c1ccc(-c2ccccc2)cc1 |  | 125 | 
25 | O=C(CSc1nnc(-c2cccnc2)o1)c1ccc([N+](=O)[O-])cc1 | Not Active |  | 
26 | O=C(CSc1nnc(SCC(=O)c2ccc(Cl)c(Cl)c2)s1)c1ccc(Cl)c(Cl)c1 | Not Active |  | 

Further lines, with some results ahead:

Row | IC50 [1] | IC50 ([1]; read-out: IC50) [µM] | SMILES | also measured
27 |  | 81.6 | COc1ccccc1C(=O)CSc1nnc(-c2ccc(Cl)cc2)o1 | 
28 | Not Active |  | COc1ccc(C(=O)CSc2nnc(-c3ccccc3)o2)cc1 | 
29 | Not Active |  | COc1cccc(C(=O)CSc2nnc(-c3ccc(Cl)cc3)o2)c1 | 
30 | Not Active |  | O=C(CSc1nnc(-c2ccc(Cl)cc2)o1)c1cccc(Cl)c1 | 
31 |  | 184 | COc1cccc(C(=O)CSc2nnc(-c3ccccc3)o2)c1 | 
32 | Not Active |  | O=C(CSc1nnc(-c2ccccc2)o1)c1ccc(Cl)cc1 | 
33 | Not Active |  | O=C(CSc1nnc(-c2ccc(Cl)cc2)o1)c1ccc(Cl)cc1 | 
34 | Not Active |  | COc1ccc(C(=O)CSc2nnc(-c3ccc(Cl)cc3)o2)cc1 | 
35 |  | 49.1 | O=C(CSc1nnc(-c2ccc(Cl)cc2)o1)c1cccc(F)c1 | 
36 | Not Active |  | O=C(CSc1nnc(-c2cccnc2)o1)c1ccc(Cl)cc1 | 
37 | Not Active |  | O=C(CSc1nnc(-c2ccccc2)o1)c1cccc(Cl)c1 | 
38 | Not Active |  | O=C(CSc1nnc(-c2ccc(Cl)cc2)o1)c1cc2ccccc2oc1=O | 
